Data as given in ChEMBL document CHEMBL4138126, “Synthesis, antiproliferative, anti-tubulin activity, and docking study of new 1,2,4-triazoles as potential combretastatin analogues” (Eur J Med Chem, 2017).

Tests used:
[1] = system: SK-MEL-2; test: Growth inhibition of human SK-MEL-2 cells assessed as cell growth at 10 uM after 48 hrs by sulforhodamine B assay; assay type: functional; conditions: SK-MEL-2, 48 h, read-out: Activity
Method in brief: (§1)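 NCI 60-cell-line panel screen (nine cancer types). Compounds added at single concentration 10^-5 M, cultures incubated 48 h; growth inhibition percentages reported.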

[2] = system: OVCAR-8; test: Growth inhibition of human OVCAR8 cells assessed as cell growth at 10 uM after 48 hrs by sulforhodamine B assay; assay type: functional; conditions: OVCAR-8, 48 h, read-out: Activity; method in brief: as §1
[3] = system: HOP-92; test: Growth inhibition of human HOP92 cells assessed as cell growth at 10 uM after 48 hrs by sulforhodamine B assay; assay type: functional; conditions: HOP-92, 48 h, read-out: Activity; method in brief: as §1
[4] = system: MOLT-4; test: Growth inhibition of human MOLT4 cells assessed as cell growth at 10 uM after 48 hrs by sulforhodamine B assay; assay type: functional; conditions: MOLT-4, 48 h, read-out: Activity; method in brief: as §1
[5] = system: ACHN; test: Growth inhibition of human ACHN cells assessed as cell growth at 10 uM after 48 hrs by sulforhodamine B assay; assay type: functional; conditions: read-out: Activity; method in brief: as §1
[6] = system: BT-549; test: Growth inhibition of human BT549 cells assessed as cell growth at 10 uM after 48 hrs by sulforhodamine B assay; assay type: functional; conditions: BT-549, 48 h, read-out: Activity; method in brief: as §1
[7] = system: RPMI-8226; test: Growth inhibition of human RPMI8226 cells assessed as cell growth at 10 uM after 48 hrs by sulforhodamine B assay; assay type: functional; conditions: RPMI-8226, 48 h, read-out: Activity; method in brief: as §1
[8] = system: U-251; test: Growth inhibition of human U251 cells assessed as cell growth at 10 uM after 48 hrs by sulforhodamine B assay; assay type: functional; conditions: U-251, 48 h, read-out: Activity
Method in brief: (§2)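 NCI 60-cell-line panel from nine tumour types (leukaemia, lung, colon, CNS, melanoma, ovarian, renal, prostate, breast). Each compound was added at one single concentration, and cultures were incubated for 48 h. Results are reported as percent growth inhibition.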

[9] = system: M14; test: Growth inhibition of human M14 cells assessed as cell growth at 10 uM after 48 hrs by sulforhodamine B assay; assay type: functional; conditions: M14, 48 h, read-out: Activity; method in brief: as §1
[10] = system: TK-10; test: Growth inhibition of human TK10 cells assessed as cell growth at 10 uM after 48 hrs by sulforhodamine B assay; assay type: functional; conditions: TK-10, 48 h, read-out: Activity; method in brief: as §2
[11] = system: OVCAR-4; test: Growth inhibition of human OVCAR4 cells assessed as cell growth at 10 uM after 48 hrs by sulforhodamine B assay; assay type: functional; conditions: OVCAR-4, 48 h, read-out: Activity; method in brief: as §1
[12] = system: A549; test: Growth inhibition of human A549/ATCC cells assessed as cell growth at 10 uM after 48 hrs by sulforhodamine B assay; assay type: functional; conditions: A549, 48 h, read-out: Activity; method in brief: as §1
[13] = system: MCF7; test: Growth inhibition of human MCF7 cells assessed as cell growth at 10 uM after 48 hrs by sulforhodamine B assay; assay type: functional; conditions: MCF7, 48 h, read-out: Activity; method in brief: as §1
[14] = system: Malme-3M; test: Growth inhibition of human MALME-3M cells assessed as cell growth at 10 uM after 48 hrs by sulforhodamine B assay; assay type: functional; conditions: read-out: Activity; method in brief: as §1
[15] = system: DU-145; test: Growth inhibition of human DU145 cells assessed as cell growth at 10 uM after 48 hrs by sulforhodamine B assay; assay type: functional; conditions: DU-145, 48 h, read-out: Activity; method in brief: as §1
[16] = system: SK-OV-3; test: Growth inhibition of human SKOV3 cells assessed as cell growth at 10 uM after 48 hrs by sulforhodamine B assay; assay type: functional; conditions: SK-OV-3, 48 h, read-out: Activity; method in brief: as §1
[17] = system: HT-29; test: Growth inhibition of human HT-29 cells assessed as cell growth at 10 uM after 48 hrs by sulforhodamine B assay; assay type: functional; conditions: HT-29, 48 h, read-out: Activity; method in brief: as §1
[18] = system: SNB-19; test: Growth inhibition of human SNB19 cells assessed as cell growth at 10 uM after 48 hrs by sulforhodamine B assay; assay type: functional; conditions: SNB-19, 48 h, read-out: Activity; method in brief: as §2
[19] = system: HCT-116; test: Growth inhibition of human HCT116 cells assessed as cell growth at 10 uM after 48 hrs by sulforhodamine B assay; assay type: functional; conditions: HCT-116, 48 h, read-out: Activity; method in brief: as §1
[20] = system: EKVX; test: Growth inhibition of human EKVX cells assessed as cell growth at 10 uM after 48 hrs by sulforhodamine B assay; assay type: functional; conditions: read-out: Activity; method in brief: as §1
[21] = system: SW-620; test: Growth inhibition of human SW620 cells assessed as cell growth at 10 uM after 48 hrs by sulforhodamine B assay; assay type: functional; conditions: SW-620, 48 h, read-out: Activity; method in brief: as §2
[22] = system: UO-31; test: Growth inhibition of human UO31 cells assessed as cell growth at 10 uM after 48 hrs by sulforhodamine B assay; assay type: functional; conditions: UO-31, 48 h, read-out: Activity; method in brief: as §2
[23] = system: HepG2; test: Cytotoxicity in human HepG2 cells assessed as reduction in cell viability incubated for 48 hrs by MTT assay; assay type: functional, cell-based; conditions: HepG2, 48 h
Method in brief: (§3)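 HepG2 and HL60 (ATCC) grown in DMEM with 10% FBS, 2 mM L-glutamine, penicillin/streptomycin, amphotericin B at 37 °C, 5% CO2. Samples dissolved in DMSO, diluted thousandfold in assay. Cells seeded in serum-free medium, treated with serial concentrations 48 h; MTT 4 h, formazan dissolved in acidified isopropanol, A570. Triplicates averaged; viability relative to untreated/vehicle control.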

[24] = system: NCI-H460; test: Growth inhibition of human NCI-H460 cells assessed as cell growth at 10 uM after 48 hrs by sulforhodamine B assay; assay type: functional; conditions: NCI-H460, 48 h, read-out: Activity; method in brief: as §1
[25] = system: SF-268; test: Growth inhibition of human SF268 cells assessed as cell growth at 10 uM after 48 hrs by sulforhodamine B assay; assay type: functional; conditions: SF-268, 48 h, read-out: Activity; method in brief: as §1
[26] = system: HL-60; test: Cytotoxicity in human HL60 cells assessed as reduction in cell viability incubated for 48 hrs by MTT assay; assay type: functional, cell-based; conditions: HL-60, 48 h; method in brief: as §3
[27] = system: HL-60(TB); test: Growth inhibition of human HL-60(TB) cells assessed as cell growth at 10 uM after 48 hrs by sulforhodamine B assay; assay type: functional; conditions: HL-60, 48 h, read-out: Activity
Method in brief: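 Screened by the NCI in its 60-cell-line panel covering nine cancer types, including leukemia. Compounds were added at a single concentration, and the cultures were incubated for 48 h. Results are reported as percent growth inhibition.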

[28] = system: RXF 393; test: Growth inhibition of human RXF393 cells assessed as cell growth at 10 uM after 48 hrs by sulforhodamine B assay; assay type: functional; conditions: RXF 393, 48 h, read-out: Activity; method in brief: as §1
[29] = system: NCI-H522; test: Growth inhibition of human NCI-H522 cells assessed as cell growth at 10 uM after 48 hrs by sulforhodamine B assay; assay type: functional; conditions: NCI-H522, 48 h, read-out: Activity; method in brief: as §1
[30] = system: HCT-15; test: Growth inhibition of human HCT15 cells assessed as cell growth at 10 uM after 48 hrs by sulforhodamine B assay; assay type: functional; conditions: HCT-15, 48 h, read-out: Activity; method in brief: as §1
[31] = system: NCI-H23; test: Growth inhibition of human NCI-H23 cells assessed as cell growth at 10 uM after 48 hrs by sulforhodamine B assay; assay type: functional; conditions: NCI-H23, 48 h, read-out: Activity; method in brief: as §1
[32] = system: SF-295; test: Growth inhibition of human SF295 cells assessed as cell growth at 10 uM after 48 hrs by sulforhodamine B assay; assay type: functional; conditions: SF-295, 48 h, read-out: Activity; method in brief: as §1

`CCOc1ccc(-n2nc(C(=O)NCc3ccccc3OC)nc2-c2cc(OC)c(OC)c(OC)c2)cc1` was tested, and the growth at 10 µM [1] was 41.5%, the growth at 10 µM [2] was 43.7% and the growth at 10 µM [3] was 29%. The growth at 10 µM [4] was 0.38%, the growth at 10 µM [5] was 19.6% and the growth at 10 µM [6] was 33.9%. It also gave a growth at 10 µM [7] of 26.9%, a growth at 10 µM [8] of 42.5% and a growth at 10 µM [9] of 42.1%. The growth at 10 µM [10] was 46.5%, the growth at 10 µM [11] was 23.4% and the growth at 10 µM [12] was 34.5%. For the same compound, the growth at 10 µM [13] was 22.1%, the growth at 10 µM [14] was 87.5% and the growth at 10 µM [15] was 65.2%. The growth at 10 µM [16] was 67.1%, the growth at 10 µM [17] was 40.6% and the growth at 10 µM [18] was 45.2%. For the same compound, the growth at 10 µM [19] was 25.3%, the growth at 10 µM [20] was 41.3% and the growth at 10 µM [21] was 58%. The growth at 10 µM [22] was -2.66%, the IC50 [23] was 0.62 µM and the growth at 10 µM [24] was 30.5%. For the same compound, the growth at 10 µM [25] was 54.1%, the IC50 [26] was 0.6 µM and the growth at 10 µM [27] was 19.1%. For the same compound, the growth at 10 µM [28] was 43.5%, the growth at 10 µM [29] was 35.7% and the growth at 10 µM [30] was 29%. For the same compound, the growth at 10 µM [31] was 60.8% and the growth at 10 µM [32] was 34.8%.
Work on `CCOc1ccc(-n2nc(C(=O)Nc3cc(F)cc(F)c3)nc2-c2cc(OC)c(OC)c(OC)c2)cc1` yielded a growth at 10 µM [1] of 92.9%, a growth at 10 µM [2] of 84.6% and a growth at 10 µM [3] of 67.8%. The growth at 10 µM [4] was 63.9%, the growth at 10 µM [5] was 82.7% and the growth at 10 µM [6] was 101%. For the same compound, the growth at 10 µM [7] was 69.4%, the growth at 10 µM [8] was 82% and the growth at 10 µM [9] was 98%. For the same compound, the growth at 10 µM [10] was 96.9%, the growth at 10 µM [11] was 84.8% and the growth at 10 µM [12] was 73.8%. For the same compound, the growth at 10 µM [13] was 79%, the growth at 10 µM [14] was 97.5% and the growth at 10 µM [15] was 98.2%. It also gave a growth at 10 µM [16] of 93%, a growth at 10 µM [17] of 89% and a growth at 10 µM [18] of 73.3%. The growth at 10 µM [19] was 95.2%, the growth at 10 µM [20] was 85.8% and the growth at 10 µM [21] was 99.3%. It also gave a growth at 10 µM [22] of 53.5%, an IC50 [23] of 36.5 µM and a growth at 10 µM [24] of 94.7%. The growth at 10 µM [25] was 88.9%, the IC50 [26] was greater than 100 µM and the growth at 10 µM [27] was 96.1%. For the same compound, the growth at 10 µM [28] was 88.2%, the growth at 10 µM [29] was 61.6% and the growth at 10 µM [30] was 77.9%. The growth at 10 µM [31] was 84% and the growth at 10 µM [32] was 84.6%.
`CCOc1ccc(-n2nc(C(=O)Nc3cc(OC)c(OC)c(OC)c3)nc2-c2cc(OC)c(OC)c(OC)c2)cc1` was tested, and the growth at 10 µM [1] was 85.6%, the growth at 10 µM [2] was 74% and the growth at 10 µM [3] was 69.9%. For the same compound, the growth at 10 µM [4] was 67.5%, the growth at 10 µM [5] was 85.7% and the growth at 10 µM [6] was 91.5%. The growth at 10 µM [7] was 55.7%, the growth at 10 µM [8] was 85.1% and the growth at 10 µM [9] was 91.5%. For the same compound, the growth at 10 µM [10] was 104%, the growth at 10 µM [11] was 68.1% and the growth at 10 µM [12] was 86.9%. It also gave a growth at 10 µM [13] of 83.2%, a growth at 10 µM [14] of 85.2% and a growth at 10 µM [15] of 99.1%. It also gave a growth at 10 µM [16] of 99.7%, a growth at 10 µM [17] of 84.6% and a growth at 10 µM [18] of 82.1%. It also gave a growth at 10 µM [19] of 75.8%, a growth at 10 µM [20] of 96.1% and a growth at 10 µM [21] of 95.5%. It also gave a growth at 10 µM [22] of 52.6%, an IC50 [23] of 37.8 µM and a growth at 10 µM [24] of 92.1%. For the same compound, the growth at 10 µM [25] was 92.1%, the IC50 [26] was greater than 100 µM and the growth at 10 µM [27] was 98.2%. For the same compound, the growth at 10 µM [28] was 83.8%, the growth at 10 µM [29] was 65.9% and the growth at 10 µM [30] was 82.1%. For the same compound, the growth at 10 µM [31] was 85% and the growth at 10 µM [32] was 95.9%.
